The values below come from ChEMBL document CHEMBL1149763, “Synthesis, in vitro antiproliferative activities, and Chk1 inhibitory properties of pyrrolo[3,4-a]carbazole-1,3-diones, pyrrolo[3,4-c]carbazole-1,3-diones, and 2-aminopyridazino[3,4-a]pyrrolo[3,4-c]carbazole-1,3,4,7-tetraone” (Eur J Med Chem, 2008).

The structures appear in SMILES notation. The source made the active and inactive calls. No cut-off for these calls is given here.

The nature of assay [1]: Antiproliferative activity against human […] cells microculture tetrazolium assay. It counts as functional, cell-based. The procedure, abridged:
(§1)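 Cells grown in RPMI 1640 with 10% fetal calf serum, 2 mM L-glutamine, penicillin/streptomycin and 10 mM HEPES (pH 7.4). Continuous exposure to graded compound concentrations for four doubling times. MTT (5 mg/mL) added, 4 h at 37 °C, formazan dissolved in DMSO, optical density read. IC50 is the concentration halving optical density relative to untreated controls.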

Assay [2] concerns the target T1, Serine/threonine-protein kinase Chk1 (Homo sapiens) (UniProt O14757).
T1 sequence (whole entry): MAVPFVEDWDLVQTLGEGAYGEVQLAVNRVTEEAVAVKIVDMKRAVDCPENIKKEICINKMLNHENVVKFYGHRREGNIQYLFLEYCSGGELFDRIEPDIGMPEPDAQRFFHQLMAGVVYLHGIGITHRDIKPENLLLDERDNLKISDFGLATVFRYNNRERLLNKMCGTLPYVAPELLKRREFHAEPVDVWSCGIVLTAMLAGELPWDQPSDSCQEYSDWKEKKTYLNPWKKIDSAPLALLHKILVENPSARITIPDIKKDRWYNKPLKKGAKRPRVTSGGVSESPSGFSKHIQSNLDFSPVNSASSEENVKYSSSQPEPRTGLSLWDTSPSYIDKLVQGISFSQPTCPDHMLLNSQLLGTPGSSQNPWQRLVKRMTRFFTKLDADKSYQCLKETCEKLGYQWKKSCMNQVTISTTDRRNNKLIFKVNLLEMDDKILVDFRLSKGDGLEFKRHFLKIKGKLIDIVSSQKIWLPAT
In words: Inhibition of human Chk1 at 10 uM. The gist of the method: (§2)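 Chk1, commercial or GST-Chk1 purified from baculovirus-infected Sf9 cell extracts. Percent inhibition measured at a single compound concentration; IC50 also determined.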

The test system of the next assay is HT-29. Put plainly: Antiproliferative activity against human HT29 cells microculture tetrazolium assay. In kind it is functional, cell-based. The gist of the method:
as §1

The subject of the next assay is L1210. In words: Antiproliferative activity against mouse L1210 cells by microculture tetrazolium assay. In kind it is functional, cell-based. The procedure, abridged: as §1
In assay [3] the target is Proto-oncogene tyrosine-protein kinase Src (Homo sapiens) (UniProt P12931). In words: Inhibition of Src kinase at 10 uM. The gist of the method:
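Radiometric Src kinase assay. 20 min at 30 °C, stopped with 0.85% orthophosphoric acid, captured on phosphocellulose filter, washed with orthophosphoric acid, dried with acetone.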

In assay [4] the target is T2, Serine/threonine-protein kinase Chk1 (Homo sapiens, UniProt O14757).
T2 sequence (O14757 whole entry): T1 sequence (whole entry)
Put plainly: Inhibition of human Chk1. The procedure, abridged:
as §2

Chain of Proto-oncogene tyrosine-protein kinase Src (Homo sapiens) (P12931 2-536 limits assumed): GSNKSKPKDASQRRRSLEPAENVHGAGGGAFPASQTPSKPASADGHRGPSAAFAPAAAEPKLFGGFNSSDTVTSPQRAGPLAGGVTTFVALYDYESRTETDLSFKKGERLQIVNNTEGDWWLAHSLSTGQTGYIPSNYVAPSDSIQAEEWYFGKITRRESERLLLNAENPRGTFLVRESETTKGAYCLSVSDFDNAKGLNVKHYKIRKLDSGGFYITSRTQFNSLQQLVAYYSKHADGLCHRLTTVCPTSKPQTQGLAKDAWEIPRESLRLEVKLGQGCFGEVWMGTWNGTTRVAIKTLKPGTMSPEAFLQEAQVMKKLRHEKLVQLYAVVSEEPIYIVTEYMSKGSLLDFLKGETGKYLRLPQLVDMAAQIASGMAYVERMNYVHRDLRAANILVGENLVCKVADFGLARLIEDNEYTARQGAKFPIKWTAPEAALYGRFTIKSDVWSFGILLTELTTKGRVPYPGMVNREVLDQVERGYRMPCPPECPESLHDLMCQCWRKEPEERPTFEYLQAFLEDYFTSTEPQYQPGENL

Broadly, the IC50 is the midpoint of a concentration-inhibition curve. A high value points to a need for much substance. `O=C1NC(=O)c2c1c1[nH]cnc1c1[nH]c3ccccc3c21` [GRANULATIMIDE] returned a half-inhibitory concentration (IC50) in assay [1] of 6.1 µM.

The inhibition is the drop in the measured response relative to a control, in per cent. A higher inhibition goes with a response far below the control. Regarding `O=C1NC(=O)c2c1cc(O)c1c2[nH]c2ccccc21`, the inhibition in assay [2] was 11%. Besides, the IC50 amounted to 34.4 µM in assay [1], 46.7 µM in the assay with HT-29 and 54.4 µM with L1210.

As to `O=c1[nH]c(=O)c2c1c1[nH]c3ccccc3c1c1c(=O)oc(=O)c21`, the outcome in assay [2] was inactive. For the same compound, the IC50 in assay [1] amounted to 10.7 µM; in the assay on HT-29 it was 33 µM; in the assay with L1210, 11.9 µM.

In assay [2], `CCOC(=O)c1cc2c(c3[nH]c4ccccc4c13)C(=O)NC2=O` gave an inhibition of 45.3%. Also, the IC50 in assay [1] came to 3.8 µM; in the assay on HT-29 it was 6.4 µM; in the assay on L1210, 4.9 µM.

Turning to `O=C1NC(=O)c2c1c1c3ccccc3[nH]c1n1cncc21` [ISOGRANULATIMIDE], the IC50 in assay [1] came out at 13 µM.

As for `CCOC(=O)c1cc2c(c3c1[nH]c1ccccc13)C(=O)N(CO)C2=O`, the inhibition was found to be 11.5% in assay [3] and 72.4% in assay [2]. The IC50 stood at 0.21 µM in assay [4], 2.9 µM in assay [1], 3.9 µM in the assay on HT-29 and 5.5 µM in the assay with L1210.

Regarding `O=C1NC(=O)c2c1c1c(c3c2[nH]c2ccccc23)CNC1=O`, the IC50 in assay [4] was 0.37 µM; in assay [1] it was 58.9 µM; with HT-29, greater than 100 µM; with L1210, 47 µM. Further, the inhibition in assay [2] came out at 71.7%.

As for `O=C1NC(=O)c2c1c1c(c3c2[nH]c2ccccc23)C(=O)NC1`, the IC50 worked out at 0.05 µM in assay [4], 10.2 µM in assay [1], 8.2 µM in the assay on HT-29 and 45.8 µM in the assay on L1210. For the same compound, the inhibition in assay [2] is 85.4%.

Regarding `CCOC(=O)c1cc2c(c3c1[nH]c1ccccc13)C(=O)NC2=O`, the 50% inhibitory concentration (IC50) is greater than 5 µM in assay [4], 2.3 µM in assay [1], 4 µM with HT-29 and 5.8 µM with L1210. Also, in assay [2], the inhibition is 71.7%.

On to `CCOC(=O)c1c2c(c3[nH]c4ccccc4c3c1O)C(=O)N(CO)C2=O`, for which, in assay [2], the result was inactive. For the same compound, the half-inhibitory concentration (IC50) was 11.5 µM in assay [1], 31.7 µM with HT-29 and 10.6 µM in the assay with L1210.

Consider `O=C1NC(=O)C2C1c1[nH]c3ccccc3c1C1C(=O)OC(=O)C12` (stereo unspecified), for which the inhibition in assay [2] came to 10.6%. Besides, the IC50 is 6.2 µM in the assay with HT-29 and 5.7 µM in the assay with L1210.

Regarding `CCOC(=O)c1c2c(c3[nH]c4ccccc4c3c1O)C(=O)NC2=O`, in assay [2], the outcome was inactive. In addition, the IC50 is 33.6 µM in assay [1], 84.9 µM in the assay on HT-29 and 57.5 µM in the assay on L1210.
